Bioassay records deposited in PubChem by several laboratories.
L major viab – Leishmania major promastigote growth inhibition, primary screen. Leishmania major promastigotes, resazurin fluorescence viability. inhibition, % at 10 µM. 200,000 tested, 9% active. AID 1063, 2008; in the data active = inhibition above about 50%;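 note: promastigotes grown with compound for 44 hours at 28 °C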
TNAP act hi DEA – TNAP activators at high phosphate acceptor level, primary screen, biochemical, luminescence, uHTS; Alkaline phosphatase, tissue-nonspecific isozyme (Homo sapiens), P05186; purified TNAP, CDP-star luminescence, 1 M DEA, 30 min; hits give high values; 0 = EDTA background, 1 = DMSO-only activity; activation factor at 20 µM; 200,000 tested, under 10 active; AID 1136, 2008;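 active = activation factor at least 2 at 20 µM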
Target sequence (P05186 whole entry, looked up): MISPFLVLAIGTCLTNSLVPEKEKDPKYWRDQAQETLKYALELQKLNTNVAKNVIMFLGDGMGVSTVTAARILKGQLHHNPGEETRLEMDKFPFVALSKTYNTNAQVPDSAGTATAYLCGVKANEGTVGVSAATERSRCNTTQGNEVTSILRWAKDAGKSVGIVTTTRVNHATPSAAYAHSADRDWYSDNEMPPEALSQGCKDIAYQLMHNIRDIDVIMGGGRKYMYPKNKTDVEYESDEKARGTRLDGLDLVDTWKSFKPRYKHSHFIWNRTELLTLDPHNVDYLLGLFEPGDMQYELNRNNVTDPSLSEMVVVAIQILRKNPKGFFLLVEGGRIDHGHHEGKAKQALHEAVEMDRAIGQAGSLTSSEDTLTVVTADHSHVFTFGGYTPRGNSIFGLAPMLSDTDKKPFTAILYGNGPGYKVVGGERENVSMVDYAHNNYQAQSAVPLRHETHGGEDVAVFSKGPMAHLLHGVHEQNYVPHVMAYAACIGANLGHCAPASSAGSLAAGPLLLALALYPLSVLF
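Test system – human TNAP · Doses – 20 µM single point · Incubation – 30 min, room temperature · Signal – luminescent substrate turnover signal · Read-out basis – activation factor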
TNAP inh hi DEA – human TNAP enzyme inhibitors, primary screen, biochemical, luminescent, high phosphate acceptor level, uHTS | Alkaline phosphatase, tissue-nonspecific isozyme (Homo sapiens), P05186 | purified TNAP, CDP-star luminescence, 1 M DEA | inhibition, % at 20 µM | 200,000 tested, 0.03% active;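 active = over 50% inhibition of tissue-nonspecific alkaline phosphatase at 20 µM in the single-dose screen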
PTEN del growth – growth suppression of PTEN-null HCT116, primary screen, cell-based, CellTiter-Glo; HCT116 PTEN-null viability, 60 h; hits give low values; viability, % at 10 µM; 140,000 tested, 1.2% active;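 active = viability at or below a set limit, 4 SD under the median of all tested compounds, cut at about 3.7% in these data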;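 note: PTEN knockout HCT116 line with beta catenin targeted HCT116 as companion control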
TNAP inh no acc – human TNAP enzyme inhibitors, primary screen, biochemical, luminescent, no phosphate acceptor, uHTS; AID 1012, 2008; Alkaline phosphatase, tissue-nonspecific isozyme (Homo sapiens), P05186; inhibition, % at 20 µM; purified TNAP, CDP-star luminescence, 30 min; 200,000 tested, 0.26% active;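 active = tissue-nonspecific alkaline phosphatase inhibition above about 50% at 20 µM in the single-dose screen, limit read from the data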
bCat KO growth – primary screen for growth suppressors in beta-catenin knockout HCT116 cells (colon tumor, human); HCT116 beta-catenin knockout viability, CellTiter-Glo, 60 h; hits give low values; viability, % at 10 µM; 140,000 tested, 1.5% active; AID 818, 2007;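 active = viability at or under a set limit, the compound median less 4 SD, cut at about 6% in these data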
Hits are given with their value; – = inactive; · = no result given. This is a sample that favours compounds with a hit; in the whole collection about 9.6% have one here.

SMILES	L major viab	TNAP act hi DEA	TNAP inh hi DEA	PTEN del growth	TNAP inh no acc	bCat KO growth
Cc1ccc(Cl)cc1NC(=O)c1ccc(NC(=O)CCC(=O)O)cc1	53	–	–	–	–	–
CCOc1cc(CNc2ccc(S(N)(=O)=O)cc2)cc(Cl)c1OC	–	–	–	–	–	–
O=C(Nc1ccc(Cl)cc1)Nc1nc(-c2sccc2Br)cs1	–	–	–	–	–	3.8
N=C1S/C(=C\c2ccc(-c3cccc(Cl)c3)o2)C(=O)N1c1nccs1	99	–	–	2.9	–	5.4
O=C(Nc1ccc(N2CCOCC2)nc1)c1ccc(C(F)(F)F)cc1	–	–	–	·	–	·
Cc1cccc(N2CCN(C(=O)CSc3ccsc3[N+](=O)[O-])CC2C)c1 (stereo unspecified)	64	–	–	–	–	–
N#Cc1c(-n2cccc2C=O)sc2c1CCCC2	52	–	–	·	–	·
CC1CCCN(c2nc3c(c(=O)[nH]c(=O)n3C)n2CCSc2ncccn2)C1 (stereo unspecified)	–	–	–	·	–	·
COc1ccc(/C=C/C(=O)Oc2ccc(C)c(C)c2)cc1OC	–	–	–	·	–	·
O=C(COc1ccc(Br)cc1Cl)NC(=O)NCc1ccccc1	54	–	–	–	–	–
O=S(=O)(c1cccc(-c2nnc3n2CCCCC3)c1)N1CCCC1	–	–	–	·	–	·
Cc1cc(C(=O)NCCCn2ccnc2)sc1-c1ccccc1	99	–	–	–	–	–
CCOC(=O)N1CCC(NS(=O)(=O)c2ccc3c(c2)OCC(=O)N3)CC1	–	–	–	–	–	–
CCOc1ccc(NC(=O)CSc2nc3ccccc3c(=O)n2CCCC(=O)N2CCCC2)cc1	–	–	–	–	–	–
COc1ccc2cc(Br)ccc2c1CC(=O)NC(C)(C)C	–	–	–	–	–	–
C/C(O)=C\c1nc2ccccc2oc1=O	65	–	–	–	–	–
O=C(C1CCCO1)N1CCN(C(=S)Nc2ccc(F)cc2)CC1 (stereo unspecified)	56	–	–	–	–	–
CNCCOc1ccc(Cl)c(Cl)c1	–	–	–	·	–	·
O=C(c1ccc(CN2CCc3ccccc3C2)cc1)N1CCN(c2ccc(F)cc2)CC1	–	·	·	·	·	·
COc1cc(OC)cc(-c2n[nH]c(=S)n2-c2ccc3c(c2)OCCO3)c1	71	–	–	·	–	·
CC1CCN(CC(=O)Nc2cccc(Cl)c2)CC1	–	–	–	·	–	·
COCCNc1cc(C)nc2cc(-c3ccc(C)cc3)nn12	–	–	–	·	–	·
COc1ccc(NS(=O)(=O)c2cc(NC(=O)c3cnc(C)cn3)ccc2N2CCCC2)cc1	95	–	–	–	–	–
COc1cc(-c2nnc(SCC(=O)N(C)C3CCS(=O)(=O)C3)o2)cc(OC)c1OC (stereo unspecified)	–	–	–	·	–	·
COc1ccc(Cn2c(O)c(C=Nc3ccc(O)cc3)c3ccccc3c2=O)cc1	94.1	–	–	–	–	–
SMILES	L major viab	TNAP act hi DEA	TNAP inh hi DEA	PTEN del growth	TNAP inh no acc	bCat KO growth
CCc1cc(OCCOCCN(C)C)ccc1Cl	98	–	–	–	–	–
CCC(=O)c1ccc(OCC(O)CN2CCN(C(c3ccccc3)c3ccccc3)CC2)cc1 (stereo unspecified)	60	–	–	–	–	–
O=C1C2C3CCCC3=C3CCCC3C2C(=O)N1c1cccc(Cl)c1 (stereo unspecified)	–	–	–	–	–	–
O=c1ccc2ccc(Oc3ccc([N+](=O)[O-])cc3[N+](=O)[O-])cc2o1	–	–	–	–	–	–
CCOC(=O)C1CCN(C(c2cc3ccc(C)c(C)c3[nH]c2=O)c2nnnn2C2CCCCC2)CC1 (stereo unspecified)	86	–	–	–	–	–
O=S(=O)(c1cc(Cl)ccc1Cl)n1cccn1	–	–	–	·	–	·
Cc1ccc(NC(=S)N(Cc2cccs2)Cc2cc3cc(C)cc(C)c3[nH]c2=O)cc1	95	–	–	–	–	–
Cn1c(=O)c(=O)n(C)c2cc(S(=O)(=O)N3CCc4ccccc43)ccc21	52	–	–	–	–	–
CC(C)N1CCC(N2CCN(Cc3ccc(-c4ccccc4Cl)o3)CC2CCO)CC1 (stereo unspecified)	89	–	–	·	–	·
CCOC(=O)/C(=N\Nc1ccccc1Cl)N1CCN(c2ccccc2OC)CC1	–	–	–	·	–	·
NC(N)=NC1=NC(=O)/C(=C/c2ccccc2-n2cccn2)S1	–	–	–	·	–	·
O=C(CCC1CCCCC1)NCc1ccccn1	–	–	–	–	–	–
CC1CSc2n(-c3cccc(C(F)(F)F)c3)cc(-c3ccccc3)[n+]21 (stereo unspecified)	87	–	–	·	–	·
C/C(=N/NC(=S)Nc1cccc(C)c1)c1cccc([N+](=O)[O-])c1	–	–	–	·	–	·
COCCNCCOc1ccc(C)cc1[N+](=O)[O-]	–	–	–	·	–	·
CCC1(C)CC(c2nc(-c3ccc(OC)cc3)cs2)CCS1 (stereo unspecified)	–	–	–	–	–	–
COc1ccc(C2NC(=O)c3sc(=S)n(-c4ccccc4)c3N2)cc1 (stereo unspecified)	–	–	–	3.2	–	–
O=C(Nc1nc(-c2ccc3c(c2)OCCO3)cs1)C1CCCC1	–	–	–	·	–	·
COc1ccc(C(=O)C2CCCN(C(=O)c3n[nH]c4c3CCCC4)C2)cc1OC (stereo unspecified)	–	–	–	·	60	·
O=C(C(Cc1ccc(Cl)cc1)NS(=O)(=O)c1ccccc1)N1CC[C@@]2(O)CCCC[C@H]2C1 (stereo partly specified)	51	–	–	–	–	–
Cc1[nH]n(-c2ccccc2)c(=S)c1C=Nc1ccc([N+](=O)[O-])cc1	–	–	–	–	–	–
CCOc1ccc(NC(=O)CCC(=O)c2ccc(-c3ccccc3)cc2)cc1	50.5	–	–	–	–	–
CC(=O)CSc1ccc(-c2nc3cc(C)c(C)cc3[nH]2)cn1	80	–	–	·	–	·
O=C(Oc1nsnc1N1CCOCC1)c1ccccc1	–	–	–	–	–	–
O=C(CC(C(=O)N1CCc2ccccc21)n1ccnc1)NCC1CCCO1 (stereo unspecified)	–	–	–	–	–	–
O=C(CCCOc1ccc(Cl)cc1Cl)NCCCn1ccnc1	66	–	–	·	–	·
C=CSc1sc(Cl)c(N(CC)CC)c1[N+](=O)[O-]	–	–	–	·	–	·
